How the values were obtained:
Format in all cases: functional
OVCAR-5 = experiment: Cytotoxicity against human OVCAR5 cells after 48 hrs by SRB assay; details: OVCAR-5, 48 h
In short: (§1)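 Run at NCI: cell lines exposed 48 h to a range of concentrations, with untreated controls under identical conditions. Growth measured by sulforhodamine B staining with colorimetric read-out. Percent growth computed from test, time-zero and control absorbances. GI50, TGI and LC50 read from PG versus log10 molar concentration as the concentrations giving PG = 50, 0 and -50.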

ACHN = experiment: Cytotoxicity against human ACHN cells after 48 hrs by SRB assay; in short: as §1
OVCAR-8 = experiment: Cytotoxicity against human OVCAR8 cells after 48 hrs by SRB assay; details: OVCAR-8, 48 h; in short: as §1
MDA-N = experiment: Cytotoxicity against human MDA-N cells after 48 hrs by SRB assay; in short: as §1
MDA-MB-231 = experiment: Cytotoxicity against human MDA-MB-231 cells after 48 hrs by SRB assay; details: MDA-MB-231, 48 h; in short: as §1
A498 = experiment: Cytotoxicity against human A498 cells after 48 hrs by SRB assay; details: A498, 48 h; in short: as §1
[1] = Cytotoxicity against human HS 578T cells after 48 hrs by SRB assay; in short: as §1
HOP-62 = experiment: Cytotoxicity against human HOP62 cells after 48 hrs by SRB assay; details: HOP-62, 48 h; in short: as §1
BT-549 = experiment: Cytotoxicity against human BT549 cells after 48 hrs by SRB assay; details: BT-549, 48 h; in short: as §1
SK-OV-3 = experiment: Cytotoxicity against human SKOV3 cells after 48 hrs by SRB assay; details: SK-OV-3, 48 h; in short: as §1
OVCAR-4 = experiment: Cytotoxicity against human OVCAR4 cells after 48 hrs by SRB assay; details: OVCAR-4, 48 h; in short: as §1
COLO 205 = experiment: Cytotoxicity against human COLO205 cells after 48 hrs by SRB assay; details: COLO 205, 48 h; in short: as §1
MOLT-4 = experiment: Cytotoxicity against human MOLT4 cells after 48 hrs by SRB assay; details: MOLT-4, 48 h; in short: as §1
SF-539 = experiment: Cytotoxicity against human SF539 cells after 48 hrs by SRB assay; details: SF-539, 48 h; in short: as §1
UACC-257 = experiment: Cytotoxicity against human UACC257 cells after 48 hrs by SRB assay; details: UACC-257, 48 h; in short: as §1
SK-MEL-28 = experiment: Cytotoxicity against human SK-MEL-28 cells after 48 hrs by SRB assay; details: SK-MEL-28, 48 h; in short: as §1
NCI/ADR-RES = experiment: Cytotoxicity against human NCI/ADR-RES cells after 48 hrs by SRB assay; in short: as §1
CAKI-1 = experiment: Cytotoxicity against human CAKI1 cells after 48 hrs by SRB assay; details: CAKI-1, 48 h; in short: as §1
EKVX = experiment: Cytotoxicity against human EKVX cells after 48 hrs by SRB assay; in short: as §1
HCT-116 = experiment: Cytotoxicity against human HCT116 cells after 48 hrs by SRB assay; details: HCT-116, 48 h; in short: as §1
786-0 = experiment: Cytotoxicity against human 786-0 cells after 48 hrs by SRB assay; details: 786-0, 48 h; in short: as §1
A549 = experiment: Cytotoxicity against human A549 cells after 48 hrs by SRB assay; details: A549, 48 h; in short: as §1
RPMI-8226 = experiment: Cytotoxicity against human RPMI8226 cells after 48 hrs by SRB assay; details: RPMI-8226, 48 h; in short: as §1
U-251 = experiment: Cytotoxicity against human U251 cells after 48 hrs by SRB assay; details: U-251, 48 h; in short: as §1
HCC 2998 = experiment: Cytotoxicity against human HCC2998 cells after 48 hrs by SRB assay; details: HCC 2998, 48 h; in short: as §1
TK-10 = experiment: Cytotoxicity against human TK10 cells after 48 hrs by SRB assay; details: TK-10, 48 h; in short: as §1
SK-MEL-2 = experiment: Cytotoxicity against human SK-MEL-2 cells after 48 hrs by SRB assay; details: SK-MEL-2, 48 h; in short: as §1
SNB-19 = experiment: Cytotoxicity against human SNB19 cells after 48 hrs by SRB assay; details: SNB-19, 48 h
In short: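 Run at NCI: cells exposed 48 h to a range of concentrations, with untreated controls under identical conditions. Growth measured by sulforhodamine B staining with colorimetric read-out. Percent growth (PG) calculated from absorbance at 48 h with drug, at time zero, and at 48 h without drug. Log molar concentration plotted against PG; GI50 at PG = 50, TGI at PG = 0, LC50 at PG = −50.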

MCF7 = experiment: Cytotoxicity against human MCF7 cells after 48 hrs by SRB assay; details: MCF7, 48 h; in short: as §1
T47D = experiment: Cytotoxicity against human T47D cells after 48 hrs by SRB assay; in short: as §1
[2] = read-out: Log LC50 (the source's name) (converted)

SMILES: CC(=O)O[C@@H]1C#C/C=C\C#CC[C@H]2C(=O)N(C(=O)OC(C)(C)C)[C@H]12
- GI50 (OVCAR-5): > 100 µM
- CC50 (OVCAR-5; [2]): > 100 µM
- TGI (OVCAR-5; read-out: Log TGI (converted)): > 100 µM
- GI50 (ACHN): 2.63 µM
- CC50 (ACHN; [2]): > 100 µM
- TGI (ACHN; read-out: Log TGI (converted)): 25.7 µM
- GI50 (OVCAR-8): 14.5 µM
- CC50 (OVCAR-8; [2]): > 100 µM
- TGI (OVCAR-8; read-out: Log TGI (converted)): 89.1 µM
- GI50 (MDA-N): 87.1 µM
- CC50 (MDA-N; [2]): > 100 µM
- TGI (MDA-N; read-out: Log TGI (converted)): > 100 µM
- GI50 (MDA-MB-231): > 100 µM
- CC50 (MDA-MB-231; [2]): > 100 µM
- TGI (MDA-MB-231; read-out: Log TGI (converted)): > 100 µM
- GI50 (A498): 17 µM
- CC50 (A498; [2]): > 100 µM
- TGI (A498; read-out: Log TGI (converted)): 97.7 µM
- GI50 [1]: 53.7 µM
- CC50 [1, 2]: > 100 µM
- TGI ([1]; read-out: Log TGI (converted)): > 100 µM
- GI50 (HOP-62): 5.01 µM
- CC50 (HOP-62; [2]): > 100 µM
- TGI (HOP-62; read-out: Log TGI (converted)): 38 µM
- GI50 (BT-549): 24.5 µM
- CC50 (BT-549; [2]): > 100 µM
- TGI (BT-549; read-out: Log TGI (converted)): > 100 µM
- GI50 (SK-OV-3): 87.1 µM
- CC50 (SK-OV-3; [2]): > 100 µM
- TGI (SK-OV-3; read-out: Log TGI (converted)): > 100 µM
- GI50 (OVCAR-4): > 100 µM
- CC50 (OVCAR-4; [2]): > 100 µM
- TGI (OVCAR-4; read-out: Log TGI (converted)): > 100 µM
- GI50 (COLO 205): 39.8 µM
- CC50 (COLO 205; [2]): > 100 µM
- TGI (COLO 205; read-out: Log TGI (converted)): > 100 µM
- GI50 (MOLT-4): 0.407 µM
- CC50 (MOLT-4; [2]): > 100 µM
- TGI (MOLT-4; read-out: Log TGI (converted)): > 100 µM
- GI50 (SF-539): 0.724 µM
- CC50 (SF-539; [2]): 25.7 µM
- TGI (SF-539; read-out: Log TGI (converted)): 5.37 µM
- CC50 (UACC-257; [2]): > 100 µM
- TGI (UACC-257; read-out: Log TGI (converted)): > 100 µM
- GI50 (UACC-257; read-out: pGI50 (converted)): 18.2 µM
- GI50 (SK-MEL-28): 87.1 µM
- CC50 (SK-MEL-28; [2]): > 100 µM
- TGI (SK-MEL-28; read-out: Log TGI (converted)): > 100 µM
- GI50 (NCI/ADR-RES): 28.8 µM
- CC50 (NCI/ADR-RES; [2]): > 100 µM
- TGI (NCI/ADR-RES; read-out: Log TGI (converted)): > 100 µM
- GI50 (CAKI-1): 0.355 µM
- CC50 (CAKI-1; [2]): 60.3 µM
- TGI (CAKI-1; read-out: Log TGI (converted)): 6.46 µM
- GI50 (EKVX): > 100 µM
- CC50 (EKVX; [2]): > 100 µM
- TGI (EKVX; read-out: Log TGI (converted)): > 100 µM
- GI50 (HCT-116): 25.7 µM
- CC50 (HCT-116; [2]): > 100 µM
- TGI (HCT-116; read-out: Log TGI (converted)): > 100 µM
- GI50 (786-0): 11.5 µM
- CC50 (786-0; [2]): > 100 µM
- TGI (786-0; read-out: Log TGI (converted)): 69.2 µM
- GI50 (A549): 28.2 µM
- CC50 (A549; [2]): > 100 µM
- TGI (A549; read-out: Log TGI (converted)): > 100 µM
- GI50 (RPMI-8226): 17.8 µM
- CC50 (RPMI-8226; [2]): > 100 µM
- TGI (RPMI-8226; read-out: Log TGI (converted)): > 100 µM
- GI50 (U-251): 16.2 µM
- CC50 (U-251; [2]): > 100 µM
- TGI (U-251; read-out: Log TGI (converted)): > 100 µM
- GI50 (HCC 2998): 34.7 µM
- CC50 (HCC 2998; [2]): > 100 µM
- TGI (HCC 2998; read-out: Log TGI (converted)): > 100 µM
- GI50 (TK-10): 35.5 µM
- CC50 (TK-10; [2]): > 100 µM
- TGI (TK-10; read-out: Log TGI (converted)): > 100 µM
- GI50 (SK-MEL-2): 47.9 µM
- CC50 (SK-MEL-2; [2]): > 100 µM
- TGI (SK-MEL-2; read-out: Log TGI (converted)): > 100 µM
- CC50 (SNB-19; [2]): > 100 µM
- TGI (SNB-19; read-out: Log TGI (converted)): > 100 µM
- GI50 (MCF7): 1.1 µM
- CC50 (MCF7; [2]): > 100 µM
- TGI (MCF7; read-out: Log TGI (converted)): > 100 µM
- GI50 (T47D): 100 µM
- CC50 (T47D; [2]): > 100 µM
- TGI (T47D; read-out: Log TGI (converted)): > 100 µM

Source: ChEMBL document CHEMBL1142420, “Synthesis and DNA-cleaving activity of lactenediynes conjugated with DNA-complexing moieties” (2008)
